The record followed here is ChEMBL document CHEMBL1649438, “Activities of ceftobiprole and other cephalosporins against extracellular and intracellular (THP-1 macrophages and keratinocytes) forms of methicillin-susceptible and methicillin-resistant Staphylococcus aureus” (Antimicrob Agents Chemother, 2009).

Experiment [1] relates to Staphylococcus aureus. As to the kind of experiment: Antimicrobial activity against hospital-acquired vancomycin-resistant Staphylococcus aureus VRS1 infected in human THP-1 cells assessed as bacterial count per mg of cell protein at low extracellular compound concentration after 24 hrs. It counts as functional. In outline:
(§1)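 THP-1 macrophages infected as described previously, with a postphagocytosis inoculum of 1.5 × 10⁶ to 3.0 × 10⁶ CFU/mg cell protein. Cells were exposed 24 h to increasing extracellular antibiotic concentrations. Response is the change in log10 CFU/mg protein from the inoculum (n = 3), fitted to a Hill function. E0 and Emax were extrapolated to infinitely low and high concentrations. EC50 and static concentration (graphical interpolation) are expressed as multiples of the broth MIC at pH 5.5 or 7.4.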

In experiment [2] the test system is Staphylococcus aureus. As to the kind of experiment: Antimicrobial activity against Panton-valentine leucocidin-positive community-acquired methicillin-resistant Staphylococcus aureus N4090440 infected in human THP-1 cells assessed as bacterial count per mg of cell protein at high extracellular compound concentration after 24 hrs. It counts as functional. In outline:
(§2)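 THP-1 human macrophages infected with S. aureus (postphagocytosis inoculum 1.5 × 10^6 to 3.0 × 10^6 CFU/mg cell protein), then incubated 24 h with increasing extracellular antibiotic concentrations. Change in log10 CFU/mg cell protein from the postphagocytosis inoculum, n = 3. Hill function fitted on log-transformed data. Low-concentration value (E0) and high-concentration value (Emax) are extrapolated. Where a pH is given, concentrations are expressed as multiples of the broth MIC at that pH.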

In experiment [3] the test system is Staphylococcus aureus. In words: Antimicrobial activity against Panton-valentine leucocidin-positive community-acquired methicillin-resistant Staphylococcus aureus isolate MEH2225605 infected in human THP-1 cells assessed as bacterial count per mg of cell protein at low extracellular compound concentration after 24 hrs. It counts as functional. A digest of the protocol: as §2

In experiment [4] the test system is Staphylococcus aureus. As to the kind of experiment: Antimicrobial activity against Panton-valentine leucocidin-positive community-acquired methicillin-resistant Staphylococcus aureus isolate MEH2225605 infected in human THP-1 cells assessed as change in bacterial count after 24 hrs. It counts as functional, organism-based. The note with it: isolate MEH2225605, THP-1, 24 h. In outline: as §2

Experiment [5] has as its system Staphylococcus aureus. As to the kind of experiment: Antimicrobial activity against methicillin-susceptible Staphylococcus aureus […] infected in human THP-1 cells assessed as bacterial count per mg of cell protein at low extracellular compound concentration after 24 hrs at pH 7.4. The following applies: pooled result: one value given for 6 cell lines, strains, targets or settings. It counts as functional. A digest of the protocol:
(§3)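 Human THP-1 macrophage-like cells were infected with S. aureus to a postphagocytosis inoculum of 1.5 × 10^6 to 3.0 × 10^6 CFU/mg cell protein. Cells were then exposed 24 h to increasing extracellular antibiotic concentrations. Response was the log10 CFU change per mg protein from the postphagocytosis inoculum, n = 3. A Hill function was fitted on log-transformed axes. E0 and Emax were extrapolated to infinitely low and high concentrations. Cs was read by graphical interpolation. Concentrations were expressed as multiples of the broth MIC at pH 5.5 or pH 7.4.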

In experiment [6] the test system is Staphylococcus aureus. In words: Bacteriostatic activity against methicillin-susceptible Staphylococcus aureus ATCC 11632 infected in human THP-1 cells assessed as change in bacterial count after 24 hrs at pH 7.4. It counts as functional. In outline:
as §3

The test system of experiment [7] is Staphylococcus aureus. As to the kind of experiment: Antimicrobial activity against hospital-acquired vancomycin-intermediate Staphylococcus aureus NRS126 infected in human THP-1 cells assessed as change in bacterial count after 24 hrs at pH 5.5. It counts as functional, organism-based. The following applies: NRS126, THP-1, 24 h. A digest of the protocol: as §1

For experiment [8], the system named is Staphylococcus aureus. In words: Antimicrobial activity against Panton-valentine leucocidin-positive community-acquired methicillin-resistant Staphylococcus aureus NRS192 infected in human THP-1 cells assessed as change in bacterial count after 24 hrs at pH 5.5. It counts as functional, organism-based. The following applies: NRS192, THP-1, 24 h. A digest of the protocol:
as §2

Experiment [9] concerns Staphylococcus aureus. In words: Antimicrobial activity against methicillin-susceptible Staphylococcus aureus ATCC 11632 infected in human THP-1 cells assessed as change in bacterial count after 24 hrs at pH 5.5. It counts as functional, organism-based. The note with it: ATCC 11632, THP-1, 24 h. A digest of the protocol: as §1
Experiment [10] has as its system Staphylococcus aureus. In words: Antimicrobial activity against methicillin-susceptible Staphylococcus aureus NRS52 infected in human THP-1 cells assessed as bacterial count per mg of cell protein at high extracellular compound concentration after 24 hrs at pH 5.5. It counts as functional. In outline: as §3
Experiment [11] deals with Staphylococcus aureus. As to the kind of experiment: Bacteriostatic activity against methicillin-susceptible Staphylococcus aureus NRS52 infected in human THP-1 cells assessed as change in bacterial count after 24 hrs at pH 5.5. It counts as functional. A digest of the protocol: as §3
The subject of experiment [12] is Staphylococcus aureus. As to the kind of experiment: Antimicrobial activity against hospital-acquired methicillin-resistant Staphylococcus aureus ATCC 33592 infected in human THP-1 cells assessed as change in bacterial count after 24 hrs at pH 5.5. The note with it: ATCC 33592, THP-1, 24 h. It counts as functional, organism-based. In outline: as §1
Experiment [13] has as its system Staphylococcus aureus. In words: Antimicrobial activity against hospital-acquired methicillin-resistant Staphylococcus aureus […] infected in human THP-1 cells assessed as change in bacterial count after 24 hrs at pH 5.5. It counts as functional, organism-based. The following applies: THP-1, 24 h. A digest of the protocol:
as §1

Experiment [14] has as its system Staphylococcus aureus. As to the kind of experiment: Antimicrobial activity against hospital-acquired vancomycin-intermediate Staphylococcus aureus NRS18 infected in human THP-1 cells assessed as bacterial count per mg of cell protein at low extracellular compound concentration after 24 hrs at pH 5.5. It counts as functional. A digest of the protocol:
as §3

For experiment [15], the system named is Staphylococcus aureus. In words: Antimicrobial activity against hospital-acquired methicillin-resistant Staphylococcus aureus […] infected in human THP-1 cells assessed as change in bacterial count after 24 hrs at pH 7.4. It counts as functional, organism-based. The following applies: THP-1, 24 h. A digest of the protocol: as §1
Experiment [16] deals with Staphylococcus aureus. As to the kind of experiment: Antimicrobial activity against hospital-acquired vancomycin-intermediate Staphylococcus aureus NRS18 infected in human THP-1 cells assessed as change in bacterial count after 24 hrs at pH 7.4. It counts as functional, organism-based. The following applies: NRS18, THP-1, 24 h. In outline:
as §1

The test system of experiment [17] is Staphylococcus aureus. In words: Antimicrobial activity against hospital-acquired vancomycin-resistant Staphylococcus aureus VRS1 infected in human THP-1 cells assessed as change in bacterial count after 24 hrs at pH 7.4. The note with it: VRS1, THP-1, 24 h. It counts as functional, cell-based. In outline:
as §1

In experiment [18] the test system is Staphylococcus aureus. In words: Antimicrobial activity against Panton-valentine leucocidin-positive community-acquired methicillin-resistant Staphylococcus aureus N4090440 infected in human THP-1 cells assessed as change in bacterial count after 24 hrs at pH 7.4. It counts as functional, organism-based. The note with it: N4090440, THP-1, 24 h. A digest of the protocol: as §2

Experiment [19] has as its system Staphylococcus aureus. In words: Ratio of MIC for beta-lactamase-negative methicillin-susceptible Staphylococcus aureus ATCC 25923 by microdilution method at pH 7.4 to ratio of MIC for beta-lactamase-negative methicillin-susceptible Staphylococcus aureus ATCC 25923 by microdilution method at pH 5.5. It counts as functional. A digest of the protocol: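 MICs were measured by broth microdilution, with the broth adjusted to pH 7.4 or pH 5.5 before inoculation. pH was confirmed at the end of the assay to within ±0.1 unit. The value is the fold decrease in MIC between pH 7.4 and pH 5.5.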
A general note: Dilution methods test growth across graded concentrations, often in twofold steps.

In experiment [20] the test system is Staphylococcus aureus. In words: Antimicrobial activity against methicillin-susceptible Staphylococcus aureus ATCC 11632 infected in human THP-1 cells assessed as bacterial count per mg of cell protein at low extracellular compound concentration after 24 hrs. It counts as functional. A digest of the protocol:
as §3

Experiment [21] deals with Staphylococcus aureus. As to the kind of experiment: Antimicrobial activity against methicillin-susceptible Staphylococcus aureus ATCC 11632 infected in human THP-1 cells assessed as bacterial count per mg of cell protein at high extracellular compound concentration after 24 hrs. It counts as functional. In outline: as §1
The subject of experiment [22] is Staphylococcus aureus. As to the kind of experiment: Antimicrobial activity against methicillin-susceptible Staphylococcus aureus NRS52 infected in human THP-1 cells assessed as bacterial count per mg of cell protein at low extracellular compound concentration after 24 hrs. It counts as functional. In outline: as §3
Experiment [23] relates to Staphylococcus aureus. In words: Antimicrobial activity against hospital-acquired methicillin-resistant Staphylococcus aureus ATCC 33591 infected in human THP-1 cells assessed as change in bacterial count after 24 hrs. The following applies: ATCC 33591, THP-1, 24 h. It counts as functional, organism-based. In outline: as §1

Molecules are shown by their SMILES. Converted amounts (≈) assume the structure as drawn.

Turning to `Nc1nc(/C(=N/O)C(=O)N[C@@H]2C(=O)N3C(C(=O)O)=C(/C=C4\CCN([C@@H]5CCNC5)C4=O)CS[C@H]23)ns1` [CEFTOBIPROLE], the log10cfu was 2.57 in experiment [1]; -1.05 in experiment [2]; 2.47 in experiment [3]; 3.06 in [5]; 1.04 in experiment [10]; 2.63 in experiment [14]. The log10cfu in experiment [20] is on record as 3.03; in experiment [21] it was -0.95; in experiment [22] it was 2.89. In addition, the EC50 in experiment [4] came to 0.82 µg/mL (≈ 1.53 µM); in experiment [7] it was 0.77 × MIC; in [8], 0.54 × MIC; in experiment [9] it was 0.41 × MIC; in [12], 0.77 ×MIC; in [13], 0.77 ×MIC. For the same molecule, the EC50 in [15] was determined as 0.28 ×MIC; in experiment [16] it was 0.28 ×MIC; in [17], 0.28 ×MIC; in [18] it was 0.33 ×MIC; in experiment [23], 0.27 µg/mL (≈ 0.505 µM). Also, the Activity was found to be 0.6 × MIC in [6] and 1.19 × MIC in experiment [11]. Moreover, the “fold change (FC)” value in [19] was found to be 2.
